Tests used:
[1] = Inhibition of nuclear factor of activated T-cells (NFAT) mediated transcription of beta-galactosidase in J.NFATZ.1 cells; type: functional, cell-based, T-cell
Jurkat [2] = experiment: Binding affinity was measured on jurkat cell membrane using [3H3C] as radioligand; type: functional, cell membranes, Homo sapiens
Jurkat [3] = experiment: Inhibition of beta-galactosidase as expression in J.NFATZ.1 cells at 10 uM mediated by nuclear factor of activated T-cells transcription; type: functional
Jurkat [4] = experiment: Concentration required to inhibit nuclear factor of activated T-cells mediated transcription of beta-galactosidases expression in J.NFATZ.1 cells; Not active; type: functional, cell-based
Outline: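 J.NFATZ.1 cells, 1.25×10^5 per well, were stimulated with PMA (2 ng/mL final) and ionomycin (25 μM final) in the presence of compound (0.1% DMSO final). Incubation 5 h at 37 °C. Cells were lysed and incubated 1 h at 37 °C with 4-methylumbelliferyl β-D-galactoside (10 μg/mL final, pH 7.8). Fluorescence read at […]. IC50 obtained by four-parameter logistic fit.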

Jurkat [5] = experiment: Binding affinity was measured on jurkat cell membrane using [3H3C] as radioligand.; type: functional, cell membranes, Homo sapiens

IC50 ([1]; T-cell) | SMILES | further results
2250 nM | CC(C)Cn1c(=O)n(C)c(=O)c2cc3c(cc21)O[C@H](c1ccccc1)O3 | –
435 nM | CC(C)Cn1c(=O)n(C)c(=O)c2cn(Cc3ccc(Cl)cc3)cc21 | –
89 nM | CSc1c2c(=O)n(C)c(=O)n(CC(C)C)c2cn1Cc1cccc2ccccc12 | –
4480 nM | CC(C)Cn1c(=O)n(C)c(=O)c2cc3c(cc21)O[C@](C)(c1ccccc1)O3 | –
4030 nM | CC(C)Cn1c(=O)n(C)c(=O)c2cc(CCc3ccccc3)ccc21 | –
1320 nM | CC(C)Cn1c(=O)n(C)c(=O)c2cc(NCc3ccccc3F)ccc21 | –
1200 nM | CC(C)Cn1c(=O)n(C)c(=O)c2cn([C@H](C)c3ccccc3)cc21 | Ki (Jurkat [2]): 562 nM
4470 nM | CC(C)Cn1c(=O)n(C)c(=O)c2cc(NCc3ccccc3)ccc21 | –
640 nM | CC(C)Cn1c(=O)n(C)c(=O)c2cn(Cc3ccc(O)cc3)cc21 | –
75 nM | CC(C)Cn1c(=O)n(C)c(=O)c2cn(Cc3ccc4ccccc4c3)cc21 | Ki (Jurkat [5]): 29.4 nM
275 nM | COc1cccc(Cn2cc3c(=O)n(C)c(=O)n(CC(C)C)c3c2)c1 | –
1460 nM | CC(C)Cn1c(=O)n(C)c(=O)c2cn(C(c3ccccc3)c3ccccc3)cc21 | –
2050 nM | CC(C)Cn1c(=O)n(C)c(=O)c2ccc(OCc3ccccc3)cc21 | –
275 nM | COc1ccccc1Cn1cc2c(=O)n(C)c(=O)n(CC(C)C)c2c1 | Ki (Jurkat [5]): 170 nM
1300 nM | CC(C)Cn1c(=O)n(C)c(=O)c2cn([C@@H](C)c3ccccc3)cc21 | Ki (Jurkat [2]): 301 nM
26 nM | CC(C)Cn1c(=O)n(C)c(=O)c2cn(Cc3cccc4ccccc34)cc21 | Ki (Jurkat [5]): 23 nM
630 nM | CC(C)Cn1c(=O)n(C)c(=O)c2cn(Cc3ccccc3F)cc21 | –
2500 nM | CC(C)Cn1c(=O)n(C)c(=O)c2cc(OCc3ccccc3)ccc21 | –
260 nM | CC(C)Cn1c(=O)n(C)c(=O)c2cn(Cc3ccccc3Cl)cc21 | Ki (Jurkat [5]): 122 nM
150 nM | Cc1c2c(cn1Cc1cccc3ccccc13)c(=O)n(C)c(=O)n2CC(C)C | –
870 nM | CC(C)Cn1c(=O)n(C)c(=O)c2cn(Cc3ccccc3)cc21 | –
320 nM | Cc1ccc(Cn2cc3c(=O)n(C)c(=O)n(CC(C)C)c3c2)cc1 | –

The next lines start with the molecule.

SMILES | IC50 ([1]; T-cell) | further results
CC(C)n1c(=O)n(C)c(=O)c2cn(Cc3cccc4ccccc34)cc21 | 21.5 nM | Ki (Jurkat [2]): 15.3 nM
CCC(C)n1c(=O)n(C)c(=O)c2cn(C3Cc4cccc5cccc3c45)cc21 (stereo in doubt; 5g) | – | IC50 ([1]; t-cell): 5.4 nM
CC(C)Cn1c(=O)n(C)c(=O)c2cc(NCc3ccc(C(C)(C)C)cc3)ccc21 | – | Inhibition (Jurkat [3]): 34%
CNC(=O)CCCn1c(=O)c2cn(Cc3cccc4ccccc34)cc2n(CC(C)C)c1=O | – | IC50 (Jurkat [4]): Not Active
CC(C)Cn1c(=O)n(C)c(=O)c2cn(C3Cc4ccccc4C3)cc21 | 312 nM | Ki (Jurkat [2]): 4.8 nM
COc1ccc(Cn2cc3c(=O)n(C)c(=O)n(CC(C)C)c3c2)cc1 | 240 nM | –
CC(C)Cn1c(=O)n(C)c(=O)c2cn(Cc3ccc(O)c(I)c3)cc21 | 89 nM | –
CC(C)Cn1c(=O)n(C)c(=O)c2cn(Cc3cccc(Cl)c3Cl)cc21 | 1200 nM | –
COc1ccc(Cn2cc3c(c2CN2CCOCC2)c(=O)n(C)c(=O)n3CC(C)C)cc1 | 800 nM | Ki (Jurkat [2]): 315 nM
CC(O)Cn1c(=O)n(C)c(=O)c2cn(Cc3cccc4ccccc34)cc21 (centres undefined) | 3950 nM | Ki (Jurkat [2]): 697 nM
COc1ccc(Cn2cc3c(=O)n(C)c(=O)n(CC(C)C)c3c2)c(OC)c1 | 310 nM | Ki (Jurkat [2]): 88 nM
CC(C)Cn1c(=O)n(C)c(=O)c2ccc(NCc3ccccc3)cc21 | – | Inhibition (Jurkat [3]): 40%
CC(C)CCn1c(=O)n(C)c(=O)c2cn(Cc3cccc4ccccc34)cc21 | 815 nM | –
CC(C)Cn1c(=O)n(C)c(=O)c2cn(C3CCc4ccccc43)cc21 (centres undefined) | 186 nM | –
CC(C)Cn1c(=O)[nH]c(=O)c2cn(C3Cc4cccc5cccc3c45)cc21 (centres undefined) | 660 nM | Ki (Jurkat [2]): 454 nM
CCC(C)n1c(=O)n(C)c(=O)c2cn(C3Cc4cccc5cccc3c45)cc21 (stereo in doubt; 5g4) | – | IC50 ([1]; t-cell): 48 nM
CC(C)Cn1c(=O)n(C)c(=O)c2cn(C3Cc4cccc5cccc3c45)cc21 (centres undefined) | 8 nM | –

SMILES | IC50 ([1]; T-cell) | further results
COc1ccc(Cn2cc3c(=O)n(C)c(=O)n(CC(C)C)c3c2)cc1I | 166 nM | –
CSc1ccc(Cn2cc3c(=O)n(C)c(=O)n(CC(C)C)c3c2)cc1 | 260 nM | –
CC(C)Cn1c(=O)[nH]c(=O)c2cn(Cc3cccc4ccccc34)cc21 | 3000 nM | –
CC(C)Cn1c(=O)n(C)c(=O)c2cc(NCc3ccc(C(=O)O)cc3)ccc21 | – | Inhibition (Jurkat [3]): 30%
CCn1c(=O)c2cn(Cc3cccc4ccccc34)cc2n(CC(C)C)c1=O | 90 nM | –
CCn1c(=O)n(C)c(=O)c2cn(Cc3cccc4ccccc34)cc21 | 440 nM | –
CCCCOc1ccc(Cn2cc3c(=O)n(C)c(=O)n(CC(C)C)c3c2)cc1 | 190 nM | –
CC(C)Cn1c(=O)n(C)c(=O)c2c(SCCCO)n(Cc3cccc4ccccc34)cc21 | 6 nM | Ki (Jurkat [2]): 1.1 nM
COc1ccc(Cn2cc3c(=O)n(C)c(=O)n(CC(C)C)c3c2)cc1OC | 378 nM | –
Cn1c(=O)c2cn(Cc3cccc4ccccc34)cc2n(CC2CC2)c1=O | 140 nM | –
Cn1c(=O)c2cn(Cc3cccc4ccccc34)cc2n(CC2CCCCC2)c1=O | 1210 nM | –
COc1cccc(Cn2cc3c(=O)n(C)c(=O)n(CC(C)C)c3c2)c1OC | 224 nM | –
CCC(C)n1c(=O)n(C)c(=O)c2cn(C3Cc4cccc5cccc3c45)cc21 (stereo in doubt; 5g3) | – | IC50 ([1]; t-cell): 17 nM
CC(C)Cn1c(=O)n(C)c(=O)c2cn(Cc3ccc(C(F)(F)F)cc3)cc21 | 1300 nM | –
COc1ccc(Cn2cc3c(c2SC)c(=O)n(C)c(=O)n3CC(C)C)cc1 | 360 nM | Ki (Jurkat [2]): 305 nM
COC(=O)c1ccc(CNc2ccc3c(c2)c(=O)n(C)c(=O)n3CC(C)C)cc1 | – | Inhibition (Jurkat [3]): 35%

From ChEMBL document CHEMBL1128427, “Novel inhibitors of the nuclear factor of activated T cells (NFAT)-mediated transcription of beta-galactosidase: potential immunosuppressive and antiinflammatory agents” (J Med Chem, 1995)
